Test results from ChEMBL document CHEMBL5550082, “Discovery of pyrazolo[3,4-d]pyrimidines as novel mitogen-activated protein kinase kinase 3 (MKK3) inhibitors” (Bioorg Med Chem, 2024).
≈ marks a conversion by molar mass, not a printed value. Calls of active or inactive are those of the source. No cut-off for these calls is given here.

Columns and labels:
[1] = Inhibition of N-terminal GST-tagged recombinant human MKK3 […]/T193E mutant expressed in baculovirus infected Sf9 insect cells using STK-3-biotin as substrate at 5 uM preincubated for 30 mins followed by substrate/ATP addition measured after 90 mins by TR-FRET assay relative to control; details: time 120.0 min
Method in brief: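 GST-tagged MKK3 S189E/T193E (MKK3E), glutathione-purified from baculovirus-infected Sf9 cells, was used at 100 nM. It was preincubated 30 min at room temperature with compound, then 1 µM ATP and 1 µM STK-3-biotin peptide were added and reacted at least 90 min at 30 °C. Reactions were stopped with Eu-antibody and streptavidin-XL665, and HTRF was read as the 665/620 nm ratio.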

[2] = target: T1, Dual specificity mitogen-activated protein kinase kinase 3 (Homo sapiens, UniProt P46734); experiment: Displacement of tracer K-9 from C-terminal NanoLuc fused full-length MKK3 (unknown origin) transfected in HEK293T cells by BRET assay; assay type: cell-based
T1 sequence (P46734 whole entry): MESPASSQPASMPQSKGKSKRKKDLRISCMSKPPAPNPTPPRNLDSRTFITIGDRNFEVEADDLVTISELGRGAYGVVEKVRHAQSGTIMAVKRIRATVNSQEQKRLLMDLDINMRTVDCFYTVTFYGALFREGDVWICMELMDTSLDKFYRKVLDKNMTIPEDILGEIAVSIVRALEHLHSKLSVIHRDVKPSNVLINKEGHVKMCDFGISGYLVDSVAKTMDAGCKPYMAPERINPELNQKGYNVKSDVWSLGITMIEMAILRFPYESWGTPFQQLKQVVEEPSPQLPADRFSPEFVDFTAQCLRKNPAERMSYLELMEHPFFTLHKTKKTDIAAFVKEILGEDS
Method in brief: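 HEK293T cells in DMEM with 10 % FBS were transiently transfected with full-length wild-type MKK3 carrying a C-terminal NanoLuc fusion and cultured 48 h at 37 °C. The cells were then resuspended in Opti-MEM at 2×10^5 cells/mL. Tracer K-9 was added at 1.0 μM final with compound dilutions (2 % DMSO final) for 2 h. After NanoLuc substrate plus extracellular inhibitor, emissions at 460 and 610 nm were read as mBRET, normalized, and fitted to give IC50.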

[3] = target: Death-associated protein kinase 3 (Homo sapiens) (UniProt O43293); experiment: Displacement of Eu-Streptavidin from human DAPK3 by TR-FRET assay
Death-associated protein kinase 3 (Homo sapiens), sequence (O43293 whole entry, looked up): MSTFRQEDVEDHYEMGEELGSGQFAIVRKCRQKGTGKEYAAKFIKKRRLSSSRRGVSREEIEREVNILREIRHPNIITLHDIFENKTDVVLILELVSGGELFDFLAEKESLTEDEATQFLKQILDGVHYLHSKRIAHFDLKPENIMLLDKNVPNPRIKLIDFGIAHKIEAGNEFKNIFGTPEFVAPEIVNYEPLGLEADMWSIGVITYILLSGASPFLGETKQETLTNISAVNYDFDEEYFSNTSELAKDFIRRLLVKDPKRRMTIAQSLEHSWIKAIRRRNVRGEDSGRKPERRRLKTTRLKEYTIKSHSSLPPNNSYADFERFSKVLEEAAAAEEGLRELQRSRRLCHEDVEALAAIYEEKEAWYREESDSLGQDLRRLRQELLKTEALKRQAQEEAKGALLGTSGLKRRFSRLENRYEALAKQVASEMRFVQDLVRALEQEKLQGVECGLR
Method in brief: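 Human DAPK3, biotinylated in vivo during expression, tested in a TR-FRET assay measuring competitive displacement of a generic ATP-competitive fluorescent tracer. Compound tested at a single concentration of 1 µM. Displacement is relative to vehicle: DMSO sets 0 % and a reference inhibitor specific to the kinase sets 100 %.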

[4] = Aqueous solubility of compound; assay type: physicochemical; details: water (aqueous)

Compound | inhibition [1] | other results
CC(C)(C)n1nc(-c2ccc(S(=O)(=O)NC3CC3)cc2)c2c(N)ncnc21 | 12.6% | 
CC(C)(C)n1nc(-c2cc(F)c(O)c(F)c2)c2c(N)ncnc21 | 44.9% | IC50 [2]: 145 µM; Activity [3]: > 80%
CC(C)(C)n1nc(-c2ccc(F)c(Cl)c2)c2c(N)ncnc21 | 39.3% | 
CC(C)NC(=O)c1ccc(-c2nn(C(C)(C)C)c3ncnc(N)c23)cc1 | 26.4% | 
CC(C)(C)n1nc(-c2ccc3[nH]ccc3c2)c2c(N)ncnc21 | 58.2% | 
CC(C)(C)n1nc(-c2cccc3cnccc23)c2c(N)ncnc21 | 12.4% | 
CC(C)(C)n1nc(-c2cc(Cl)cc(Cl)c2)c2c(N)ncnc21 | 23.4% | 
CC(C)(C)n1nc(-c2ccc(F)c(C(=O)NCCO)c2)c2c(N)ncnc21 | 5.2% | 
CC(C)(C)n1nc(-c2ccc3ncccc3c2)c2c(N)ncnc21 | 28.2% | 
CC(C)(C)n1nc(-c2cccc(C(=O)NC3CC3)c2)c2c(N)ncnc21 | 7.1% | 
CC(C)(C)n1nc(-c2cccc(Cl)c2)c2c(N)ncnc21 | 19.8% | 
CC(C)(C)n1nc(-c2cccc(Cl)c2F)c2c(N)ncnc21 | 35.2% | 
CC(C)(C)n1nc(-c2ccc(F)c(C#N)c2)c2c(N)ncnc21 | 35.6% | 
CC(C)(C)n1nc(-c2ccccc2F)c2c(N)ncnc21 | 37.4% | 
CC(C)(C)n1nc(-c2ccnc3ccccc23)c2c(N)ncnc21 | 3.4% | 
CC(C)(C)n1nc(-c2ccc(N)c3ccccc23)c2c(N)ncnc21 | 54.8% | 
CC(C)(C)n1nc(-c2cccc(C#N)c2)c2c(N)ncnc21 | inactive | 
CC(C)n1nc(-c2cc3cc(O)ccc3[nH]2)c2c(N)ncnc21 |  | Activity [3]: Active; solubility [4]: 6 µg/mL (≈ 19.5 µM)
CC(C)(C)n1nc(-c2ccccc2)c2c(N)ncnc21 | 34.8% | 
CC(C)(C)n1nc(-c2cccc3cn[nH]c23)c2c(N)ncnc21 | inactive | 
